Measurements published in ChEMBL document CHEMBL1138881, “Application of phosphoramidate ProTide technology significantly improves antiviral potency of carbocyclic adenosine derivatives” (J Med Chem, 2006).

Assays:
[1] = test system: Cynomolgus monkey; experiment: Metabolic stability in cynomolgus monkey liver S9 fraction; assay type: ADME, Macaca fascicularis
Procedure, shortened: (§1)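 Pooled cynomolgus S9 (liver or intestinal segments), test compound 10 µM final, 37 °C, DMSO <1% final; reaction started with NADPH 2.5 mM final. Aliquots taken at 0 (preincubation), 10, 20, 30 and 60 min, quenched with cold acetonitrile, centrifuged; supernatant parent measured by LC/MS/MS. Stability given as % remaining from pre- vs postincubation peak areas.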

[2] = test system: CEM cells (Homo sapiens); experiment: Cytotoxicity against CEM cells
[3] = test system: Hepatitis B virus; experiment: Antiviral activity against HBV in HepG2 2.2.15 cells; assay type: functional, organism-based
Procedure, shortened: (§2)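 HepG2 2.2.15 cells, which produce HBV constitutively, were seeded at 5 × 10³ per well. Drug-containing medium was replaced every other day for 9 days. Virions in the supernatant were captured on anti-HBsAg plates, and their DNA was quantified by PCR against an HBV standard curve and normalized to untreated cells. For cell growth, monolayers were ethanol-fixed and stained with bisbenzimide H33342, and fluorescence was compared with untreated cells. SI = CC₅₀/EC₅₀.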

[4] = test system: Cynomolgus monkey; experiment: Metabolic stability in cynomolgus monkey intestine S9 fraction; assay type: ADME, Macaca fascicularis; procedure, shortened: as §1
[5] = test system: Human immunodeficiency virus 1; experiment: Antiviral activity against HIV1 3B in MT4 cells; assay type: functional, organism-based; conditions: Human immunodeficiency virus 1, 3B
Procedure, shortened: (§3)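 MT-4 cells at 4.5 × 10⁵ cells/mL were infected with 100 CCID₅₀/mL of HIV-1 or HIV-2. Viable cells were then counted after trypan blue staining, and EC₅₀ was derived from these viable-cell counts.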

[6] = test system: Human immunodeficiency virus 1; experiment: Antiviral activity against HIV1 3B in CEM cells; assay type: functional, organism-based; conditions: Human immunodeficiency virus 1, 3B, CCRF-CEM
Procedure, shortened: (§4)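 CEM cells at 4.5 × 10⁵ cells/mL were infected with 100 CCID₅₀/mL of HIV-1 or HIV-2. Giant-cell formation was scored microscopically. EC₅₀ was the concentration preventing syncytium formation by 50%.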

[7] = test system: MT4; experiment: Cytotoxicity against MT4 cells; assay type: functional; conditions: Homo sapiens
Procedure, shortened: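 Exponentially growing MT-4 cells were resuspended at 5 × 10⁵ cells/mL in RPMI 1640 with 20% FBS and 20% IL-2. They were infected with HIV-1 IIIB (100 × TCID₅₀ per well) for 1 h at 37 °C, with mock-infected cells run in parallel. The suspension was diluted 6-fold onto serially diluted compound and incubated for 5 days at 37 °C in 5% CO₂. MTS staining was read at 492 nm.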

[8] = test system: HepG2; experiment: Cytotoxicity against HepG2 2.2.15 cells; assay type: functional; conditions: Homo sapiens; procedure, shortened: as §2
[9] = test system: Human immunodeficiency virus 2; experiment: Antiviral activity against HIV2 ROD in CEM cells; assay type: functional, organism-based; conditions: Human immunodeficiency virus 2, ROD, CCRF-CEM; procedure, shortened: as §4
[10] = test system: Human immunodeficiency virus 2; experiment: Antiviral activity against HIV2 ROD in MT4 cells; assay type: functional, organism-based; conditions: Human immunodeficiency virus 2, ROD; procedure, shortened: as §3
[11] = test system: HepG2; experiment: Selectivity index, CC50 for HepG2 2.2.15 cells/EC50 for HBV; assay type: functional; procedure, shortened: as §2

Structure (SMILES) | Stability [1] [%] | CC50 [2] [µM] | EC50 [3] [µM] | Stability [4] [%] | EC50 [5] [µM] | EC50 [6] [µM] | CC50 [7] [µM] | CC50 [8] [µM] | EC50 [9] [µM] | EC50 [10] [µM] | Ratio CC50/EC50 [11]
COC(=O)[C@H](CCSC)NP(=O)(OC[C@H]1C=C[C@@H](n2cnc3c(N)ncnc32)C1)Oc1ccccc1 (stereo partly specified) | 0 | 85.8 | 0.03 | 66 | 0.16 | 0.53 | > 5 | 16 | 1 | 0.21 | 
COC(=O)[C@H](Cc1ccc(O)cc1)NP(=O)(OC[C@H]1C=C[C@@H](n2cnc3c(N)ncnc32)C1)Oc1ccccc1 (stereo partly specified) | 0 | 110 | 0.05 | 0 | 0.58 | 5.33 | 26.9 | > 2 | 18.1 | 0.72 | 
CC(C)OC(=O)[C@H](C)NP(=O)(OC[C@H]1C=C[C@@H](n2cnc3c(N)ncnc32)C1)Oc1ccccc1 (stereo partly specified) | 8 | 84 | 0.006 | 90 | 0.15 | 0.3 | 91.4 | > 2 | 0.25 | 0.22 | 
C[C@H](NP(=O)(OC[C@H]1C=C[C@@H](n2cnc3c(N)ncnc32)C1)Oc1ccccc1)C(=O)OCC(C)(C)C (stereo partly specified) | 0 | 19.5 | 0.003 | 57 | 0.043 | 0.067 | > 10 | 13 | 0.083 | 0.03 | 
COC(=O)[C@@H](NP(=O)(OC[C@H]1C=C[C@@H](n2cnc3c(N)ncnc32)C1)Oc1ccccc1)C(C)C (stereo partly specified) | 2 | 167 | 0.02 | 91 | 0.64 | 1 | < 25 | 120 | 4.5 | 1.05 | 
C[C@H](NP(=O)(OC[C@H]1C=C[C@@H](n2cnc3c(N)ncnc32)C1)Oc1ccccc1)C(=O)OC(C)(C)C (stereo partly specified) | 1 | 130 | 0.25 | 96 | < 0.26 | 2.93 | < 25 | 170 | 3.67 | 3.08 | 
COC(=O)[C@H](C)NP(=O)(OC[C@H]1C=C[C@@H](n2cnc3c(N)ncnc32)C1)Oc1ccccc1 (stereo partly specified) | 24 | 18.1 | 0.017 | 74 | 0.03 | 0.13 | 6.4 | 1280 | 0.09 | 0.043 | 75000
CC[C@H](C)[C@H](NP(=O)(OC[C@H]1C=C[C@@H](n2cnc3c(N)ncnc32)C1)Oc1ccccc1)C(=O)OC (stereo partly specified) | 0 | 118 | 0.06 | 69 | 0.96 | 2.1 | > 5 | 76 | 3.5 | 1.13 | 
COC(=O)[C@H](CCCCN)NP(=O)(OC[C@H]1C=C[C@@H](n2cnc3c(N)ncnc32)C1)Oc1ccccc1.O=C(O)C(F)(F)F (stereo partly specified) | 95 | > 250 | 2 | 17 | 15.2 | 25 | > 25 | > 100 | 150 | 27.2 | 
